The record followed here is ChEMBL document CHEMBL3525963, “Tissue distribution and elimination of [14C]apixaban in rats” (Drug Metab Dispos, 2011).

What all share (set-up): dose 5 mg/kg, dosed compound name [14C]-apixaban, route oral
Conditions in all cases: in vivo

The test system of one data set is Adrenal gland. Briefly: Biodistribution in female Sprague-Dawley rat adrenal gland at 5 mg/kg, po administered as single dose measured after 4 hrs. The format is ADME, organism-based. The essentials:
(§1)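 [¹⁴C]Apixaban given by oral gavage at 5 mg/kg (100 μCi/kg) in 0.5% Tween 80 in Labrafil (1.0 mg/mL dosing solution) to rats fasted overnight through 4 h post-dose. One rat per time point; carcass frozen in hexane/dry ice. Quantitative whole-body autoradiography used 40 µm sagittal sections and a phosphor imaging plate calibrated with [¹⁴C]glucose standards (0.001–6.5 μCi/g). Read-out in µg eq apixaban/g; LLOQ 0.037 μg eq/g.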

The subject of another data set is Pancreas. Nature of the data set: Biodistribution in male Sprague-Dawley rat pancreas at 5 mg/kg, po administered as single dose measured after 8 hrs. The format is ADME, organism-based. The essentials: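 [14C]apixaban (1.0 mg/mL, 20 μCi/mL) in 0.5% Tween 80 in Labrafil, given by oral gavage at 100 μCi/kg to male rats (225-252 g) fasted overnight through 4 h post-dose. One rat per time point. Carcasses frozen in hexane/dry ice and cut into 40 µm sagittal sections. QWBA read on phosphor plates against [14C]glucose standards, reported as µg eq/g. LLOQ 0.037 µg eq/g.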

Data set [1] has as its system Rattus norvegicus. Nature of the data set: Biodistribution in fetal liver of pregnant Sprague-Dawley rat at 5 mg/kg, po administered as single dose measured after 24 hrs. The class given is ADME, organism-based. The essentials:
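Fasted pregnant SD rats (n=6, 270-319 g) each received one oral gavage dose of [14C]apixaban, 5 mg/kg (100 μCi/kg), in 0.5% Tween 80/Labrafil. One rat was killed at each of 0.5, 1, 4, 8, 24 and 48 h. Carcasses were frozen in hexane/dry ice, cut into 40 µm sagittal sections, exposed to phosphor plates and quantified against [14C]glucose standards as µg eq/g. LLOQ was 0.037 µg eq/g.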

Another data set relates to Brain. Nature of the data set: Biodistribution in male Sprague-Dawley rat brain at 5 mg/kg, po administered as single dose measured after 24 hrs. The format is ADME, organism-based.
In another data set the test system is Blood. Nature of the data set: Cmax in lactating Sprague-Dawley rat blood at 5 mg/kg, po administered as single dose. The format is ADME, organism-based. Put shortly: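 Lactating SD rats received a single oral gavage of 5 mg/kg (108 μCi/kg) in 0.5% Tween 80/Labrafil. Three rats were sampled per time point at 0.5-24 h. Oxytocin was given sc 15 min before milking under anesthesia. Milk, blood and plasma were counted in duplicate by liquid scintillation for 10 min and expressed as apixaban equivalents.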

Another data set deals with Liver. Nature of the data set: Biodistribution in female Sprague-Dawley rat liver at 5 mg/kg, po administered as single dose measured after 24 hrs. The format is ADME, organism-based. The essentials: as §1
In data set [2] the test system is Rattus norvegicus. Nature of the data set: Biodistribution in male Sprague-Dawley rat salivary gland at 5 mg/kg, po administered as single dose measured after 1 hr. The class given is ADME, organism-based.
The test system of data set [3] is Rattus norvegicus. Nature of the data set: Biodistribution in pregnant Sprague-Dawley rat brown fat at 5 mg/kg, po administered as single dose measured after 0.5 hrs. The class given is ADME, organism-based, Brown adipose tissue.
In data set [4] the test system is Muscle tissue. Nature of the data set: Biodistribution in female Sprague-Dawley rat muscle at 5 mg/kg, po administered as single dose measured after 8 hrs. The format is ADME, organism-based. Put shortly:
as §1

The subject of data set [5] is Spleen. Briefly: Biodistribution in pregnant Sprague-Dawley rat spleen at 5 mg/kg, po administered as single dose measured after 8 hrs. The class given is ADME, organism-based.
Data set [6] has as its system Rattus norvegicus. Briefly: Biodistribution in pregnant Sprague-Dawley rat amnion at 5 mg/kg, po administered as single dose measured after 4 hrs. The class given is ADME, organism-based.
In data set [7] the test system is Thymus. Briefly: Biodistribution in pregnant Sprague-Dawley rat thymus at 5 mg/kg, po administered as single dose measured after 24 hrs. The class given is ADME, organism-based. Put shortly:
(§2)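 Pregnant SD rats (270-319 g) were fasted overnight and given one oral gavage of 5 mg/kg (100 μCi/kg) in 0.5% Tween 80 in Labrafil. One rat was euthanized per time point (0.5, 1, 4, 8, 24, 48 h) and the carcass frozen. 40 µm sagittal sections were phosphor-imaged against [14C]glucose standards and results reported as µg eq/g; LLOQ 0.037 µg eq/g.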

Data set [8] has as its system Muscle tissue. Briefly: Biodistribution in pregnant Sprague-Dawley rat muscle at 5 mg/kg, po administered as single dose measured after 24 hrs. The class given is ADME, organism-based. The essentials:
as §2

The subject of a further data set is Heart. Nature of the data set: Biodistribution in female Sprague-Dawley rat heart at 5 mg/kg, po administered as single dose measured after 8 hrs. The class given is ADME, organism-based. Put shortly:
(§3)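 Quantitative whole-body autoradiography was run after a single 5 mg/kg (100 μCi/kg) oral gavage to fasted female or pregnant SD rats, one rat per time point. Carcasses were frozen in hexane/dry ice, and 40 µm sagittal sections were dried at −20°C for at least 48 h. Sections were exposed to a phosphor plate alongside [14C]glucose standards (0.001–6.5 µCi/g). Results are µg eq/g, with LLOQ 0.037 µg eq/g.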

The test system of the next data set is Harderian gland. Nature of the data set: Biodistribution in pregnant Sprague-Dawley rat harderian gland at 5 mg/kg, po administered as single dose measured after 4 hrs. The format is ADME, organism-based.
Data set [9] relates to Thymus. Briefly: Biodistribution in female Sprague-Dawley rat thymus at 5 mg/kg, po administered as single dose measured after 4 hrs. The class given is ADME, organism-based. Put shortly: as §1
Data set [10] deals with Spleen. Briefly: Biodistribution in female Sprague-Dawley rat spleen at 5 mg/kg, po administered as single dose measured after 0.5 hrs. The class given is ADME, organism-based. Put shortly:
as §1

The test system of data set [11] is Thymus. Nature of the data set: Biodistribution in male Sprague-Dawley rat thymus at 5 mg/kg, po administered as single dose measured after 1 hr. The class given is ADME, organism-based.
For data set [12], the system named is Rattus norvegicus. Nature of the data set: Biodistribution in female Sprague-Dawley rat pituitary gland at 5 mg/kg, po administered as single dose measured after 72 hrs. The class given is ADME, organism-based. Put shortly: as §3
Data set [13] concerns Rattus norvegicus. Nature of the data set: Biodistribution in fetal kidney of pregnant Sprague-Dawley rat at 5 mg/kg, po administered as single dose measured after 24 hrs. The class given is ADME, organism-based. The essentials:
as §3

For data set [14], the system named is Rattus norvegicus. Briefly: Biodistribution in male Sprague-Dawley rat salivary gland at 5 mg/kg, po administered as single dose measured after 8 hrs. The format is ADME, organism-based.
The test system of another data set is Lung. Briefly: Biodistribution in female Sprague-Dawley rat lung at 5 mg/kg, po administered as single dose measured after 0.5 hrs. The format is ADME, organism-based. Put shortly: as §1
Data set [15] has as its system Rattus norvegicus. Nature of the data set: Biodistribution in fetal brain of pregnant Sprague-Dawley rat at 5 mg/kg, po administered as single dose measured after 4 hrs. The class given is ADME, organism-based. Put shortly: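 Pregnant SD rats received a single oral gavage of [14C]apixaban at 5 mg/kg (100 μCi/kg; 1.0 mg/mL, 20 μCi/mL in 0.5% Tween 80/Labrafil) after fasting, one dam per time point. Frozen carcasses were cut into 40 µm sagittal sections and read by phosphor-imaging QWBA against [14C]glucose standards. Fetal tissue radioactivity is reported as µg eq/g, with LLOQ 0.037 µg eq/g.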

In data set [16] the test system is Rattus norvegicus. Nature of the data set: Biodistribution in female Sprague-Dawley rat brown fat at 5 mg/kg, po administered as single dose measured after 0.5 hrs. The format is ADME, organism-based, Brown adipose tissue. Put shortly: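 [14C]apixaban (20 μCi/mL in dosing solution) in 0.5% Tween 80 in Labrafil given by oral gavage to fasted female rats, 206-213 g, at 100 μCi/kg. One rat per time point was euthanized and snap-frozen. Sagittal 40 µm whole-body sections were read by QWBA phosphor imaging against [14C]glucose standards. Results are in µg eq apixaban/g, with LLOQ 0.037 μg eq/g.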

As to `COc1ccc(-n2nc(C(N)=O)c3c2C(=O)N(c2ccc(N4CCCC[14C]4=O)cc2)CC3)cc1`, the Radiolabel recovery is on record as 0.9 ugequiv/g in the data set with Adrenal gland; 0.12 ugequiv/g in the data set with Pancreas; “Not sampled as not visualised in autoradiograph” with Rattus norvegicus [1]; < 0.037 ugequiv/g with Brain; < 0.037 ugequiv/g with Liver; 0.72 ugequiv/g in the data set on Rattus norvegicus [2]. Further, the Radiolabel recovery was 1.08 ugequiv/g in the data set with Rattus norvegicus [3]; 0.08 ugequiv/g in the data set on Muscle tissue [4]; 0.05 ugequiv/g with Spleen [5]; 11.24 ugequiv/g in the data set on Rattus norvegicus [6]; “Not detected assumed BLQ” in the data set on Thymus [7]; “Not detected assumed BLQ” in the data set on Muscle tissue [8]. In addition, the Radiolabel recovery is on record as 0.11 ugequiv/g with Heart; 1.1 ugequiv/g in the data set on Harderian gland; 0.3 ugequiv/g with Thymus [9]; 0.29 ugequiv/g in the data set with Spleen [10]; 0.46 ugequiv/g in the data set on Thymus [11]; “Not detected assumed BLQ” in the data set with Rattus norvegicus [12]. The Radiolabel recovery result is on record as “Not sampled as not visualised in autoradiograph” in the data set with Rattus norvegicus [13]; 0.13 ugequiv/g with Rattus norvegicus [14]; 0.43 ugequiv/g with Lung; 0.06 ugequiv/g in the data set on Rattus norvegicus [15]; 0.48 ugequiv/g in the data set on Rattus norvegicus [16]. In the data set with Blood, this molecule showed a Cmax of 514 ngequiv/g.
